The source of these data is ChEMBL document CHEMBL4152223 (Eur J Med Chem, 2018).

Molecules are shown by their SMILES. Values after ≈ are worked out from the molar mass of the structure shown.

As usually defined, the MIC is the smallest concentration in the dilution series that meets the test's criterion for growth inhibition. Read a high MIC as a need for much substance.

For data set [1], the system named is Mycobacterium tuberculosis. The data set can be described thus: Antimycobacterial activity against INH/RIF/rifabutine/STM resistant Mycobacterium tuberculosis 9449/2006 after 14 days. The data set is classed as functional. The settings on record: 9449/2006, 336 h. In outline:
(§1)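 MIC against four MDR-TB strains and one XDR-TB strain, each inoculated at 10^-3 dilution, using the same broth method as for drug-susceptible M. tuberculosis. Concentrations tested were 1000 down to 1 µM in twofold-type steps (1000, 500, 250, 125, 62.5, 32, 16, 8, 4, 2, 1 µM). MIC is the lowest concentration with complete growth inhibition.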

Data set [2] deals with Mycobacterium tuberculosis. The experiment in a line: Antimycobacterial activity against INH/RIF/rifabutine/STM resistant Mycobacterium tuberculosis 9449/2006 after 21 days. The data set is classed as functional. The settings on record: 9449/2006, 504 h. The essentials: as §1
Data set [3] concerns Mycobacterium tuberculosis. The data set can be described thus: Antimycobacterial activity against INH/RIF/rifabutine/STM/EMB/clofazimine resistant Mycobacterium tuberculosis Praha 1 after 14 days. It is filed as functional. Conditions: Praha 1, 336 h. The essentials: as §1
Data set [4] has as its system Mycobacterium tuberculosis. The experiment in a line: Antimycobacterial activity against INH/RIF/rifabutine/STM/EMB/clofazimine resistant Mycobacterium tuberculosis Praha 1 after 21 days. It is filed as functional. The settings on record: Praha 1, 504 h. The essentials:
as §1

Data set [5] has as its system Mycobacterium tuberculosis. The data set can be described thus: Antimycobacterial activity against INH/RIF/rifabutine/STM/EMB/OFX/clofazimine resistant Mycobacterium tuberculosis Praha 4 after 14 days. The data set is classed as functional. The settings on record: Praha 4, 336 h. The essentials: as §1
The subject of data set [6] is Mycobacterium tuberculosis. The data set can be described thus: Antimycobacterial activity against INH/RIF/rifabutine/STM/EMB/OFX/clofazimine resistant Mycobacterium tuberculosis Praha 4 after 21 days. The data set is classed as functional. The settings on record: Praha 4, 504 h. The essentials:
as §1

Data set [7] deals with Mycobacterium tuberculosis. The experiment in a line: Antimycobacterial activity against INH/RIF/rifabutine/STM/EMB resistant Mycobacterium tuberculosis 234/2005 after 14 days. The data set is classed as functional. Conditions: 234/2005, 336 h. The essentials:
as §1

Data set [8] has as its system Mycobacterium tuberculosis. The experiment in a line: Antimycobacterial activity against INH/RIF/rifabutine/STM/EMB resistant Mycobacterium tuberculosis 234/2005 after 21 days. It is filed as functional. Conditions: 234/2005, 504 h. In outline:
as §1

The subject of data set [9] is Mycobacterium tuberculosis. The experiment in a line: Antimycobacterial activity against INH/RIF/rifabutine/STM/EMB/OFX/gentamicin/amikacin resistant Mycobacterium tuberculosis Praha 131 after 14 days. It is filed as functional. Conditions: Praha 131, 336 h. The essentials: as §1
Data set [10] relates to Mycobacterium tuberculosis. The data set can be described thus: Antimycobacterial activity against INH/RIF/rifabutine/STM/EMB/OFX/gentamicin/amikacin resistant Mycobacterium tuberculosis Praha 131 after 21 days. Conditions: Praha 131, 504 h. It is filed as functional. In outline:
as §1

A short description of data set [11]: Selectivity index, ratio of IC50 for human HepG2 cells to MIC for INH/RIF/rifabutine/STM resistant Mycobacterium tuberculosis 9449/2006. It is filed as toxicity. Conditions: read-out: Selectivity Index. In outline:
(§2)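 SI is calculated as HepG2 IC50 divided by MIC. HepG2 cells (passage 2-4) were grown in EMEM with 10% FBS, L-glutamine and non-essential amino acids. Compounds in DMSO were tested in triplicate at eight concentrations, and viability was read by MTS tetrazolium reduction. 10% DMSO served as the 0% viability control.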

Data set [12] can be described thus: Selectivity index, ratio of IC50 for human HepG2 cells to MIC for INH/RIF/rifabutine/STM/EMB/clofazimine resistant Mycobacterium tuberculosis Praha 1. It is filed as toxicity. The settings on record: read-out: Selectivity Index. The essentials: as §2
The nature of data set [13]: Selectivity index, ratio of IC50 for human HepG2 cells to MIC for INH/RIF/rifabutine/STM/EMB/OFX/clofazimine resistant Mycobacterium tuberculosis Praha 4. Conditions: read-out: Selectivity Index. The data set is classed as toxicity. The essentials: as §2
The nature of data set [14]: Selectivity index, ratio of IC50 for human HepG2 cells to MIC for INH/RIF/rifabutine/STM/EMB resistant Mycobacterium tuberculosis 234/2005. The data set is classed as toxicity. Conditions: read-out: Selectivity Index. In outline: as §2
Data set [15] is described as follows: Selectivity index, ratio of IC50 for human HepG2 cells to MIC for INH/RIF/rifabutine/STM/EMB/OFX/gentamicin/amikacin resistant Mycobacterium tuberculosis Praha 131. Conditions: read-out: Selectivity Index. The data set is classed as toxicity. The essentials:
as §2

Data set [16] in a line: Selectivity ratio of MIC for INH/RIF/rifabutine/STM resistant Mycobacterium tuberculosis 9449/2006 to MIC for Mycobacterium tuberculosis H37Rv. The data set is classed as functional.
Data set [17] can be described thus: Selectivity ratio of MIC for INH/RIF/rifabutine/STM/EMB/clofazimine resistant Mycobacterium tuberculosis Praha 1 to MIC for Mycobacterium tuberculosis H37Rv. The data set is classed as functional.
Data set [18] can be described thus: Selectivity ratio of MIC for INH/RIF/rifabutine/STM/EMB/OFX/clofazimine resistant Mycobacterium tuberculosis Praha 4 to MIC for Mycobacterium tuberculosis H37Rv. It is filed as functional.
A short description of data set [19]: Selectivity ratio of MIC for INH/RIF/rifabutine/STM/EMB resistant Mycobacterium tuberculosis 234/2005 to MIC for Mycobacterium tuberculosis H37Rv. It is filed as functional.
Data set [20] can be described thus: Selectivity ratio of MIC for INH/RIF/rifabutine/STM/EMB/OFX/gentamicin/amikacin resistant Mycobacterium tuberculosis Praha 131 to MIC for Mycobacterium tuberculosis H37Rv. It is filed as functional.

Turning to `CNC(=O)NNC(=O)c1ccncc1`, the MIC in data set [1], in data set [2], in data set [3], in data set [4], in [5] and in data set [6] was 62.5 µM (≈ 12.1 µg/mL) throughout. Moreover, the MIC in data set [7] came out at 62.5 µM (≈ 12.1 µg/mL); in data set [8], 62.5 µM (≈ 12.1 µg/mL); in data set [9], 32 µM (≈ 6.21 µg/mL); in data set [10] it was 62.5 µM (≈ 12.1 µg/mL). Also, the selectivity ratio in data set [11], in [12], in data set [13], in [14] and in [15] was over 80 in each case. Moreover, the Ratio in data set [16], in [17], in data set [18], in data set [19] and in data set [20] was under 125 throughout.

As for `CCCNC(=O)NNC(=O)c1ccncc1`, the MIC in data set [1], in data set [2], in data set [3], in [4], in [5] and in data set [6] was 16 µM (≈ 3.56 µg/mL) each time. Besides, the MIC in data set [7], in [8], in data set [9] and in [10] was 16 µM (≈ 3.56 µg/mL) in each case. Besides, the selectivity ratio in [11], in data set [12], in [13], in [14] and in data set [15] was over 312 throughout. The Ratio in data set [16], in data set [17], in [18], in data set [19] and in [20] was under 125 each time.

`CCNC(=O)NNC(=O)c1ccncc1`: the MIC in data set [1], in data set [2], in [3], in data set [4], in data set [5] and in [6] was 125 µM (≈ 26 µg/mL) throughout. The MIC in data set [7], in data set [8], in data set [9] and in data set [10] was 125 µM (≈ 26 µg/mL) in each case. Also, the selectivity ratio in data set [11], in data set [12], in data set [13], in data set [14] and in data set [15] was over 32 throughout.

Take `CCCCCCCCCCCCNc1nnc(-c2ccncc2)o1`: the MIC in data set [1] is 4 µM (≈ 1.32 µg/mL); in [2], 4 µM (≈ 1.32 µg/mL); in data set [3], 4 µM (≈ 1.32 µg/mL); in [4], 8 µM (≈ 2.64 µg/mL); in [5], 4 µM (≈ 1.32 µg/mL); in data set [6] it was 8 µM (≈ 2.64 µg/mL). The MIC amounted to 4 µM (≈ 1.32 µg/mL) in data set [7], 8 µM (≈ 2.64 µg/mL) in [8], 4 µM (≈ 1.32 µg/mL) in [9] and 8 µM (≈ 2.64 µg/mL) in data set [10]. The selectivity ratio in data set [11] is over 6.25; in [12], over 6.25; in data set [13] it was over 6.25; in data set [14], over 6.25; in data set [15], over 12.5.
